Laboratory results published in ChEMBL document CHEMBL1123779, “Modifications of primaquine as antimalarials. 4. 5-Alkoxy derivatives of primaquine” (J Med Chem, 1987).

What was measured:
[1] = test system: Plasmodium cynomolgi; assay: Cures in Plasmodium cynomolgi infected Rhesus monkeys (Macaca mulatta) on 1 mg/kg/day after 7 days; cured 2 of 2; format: functional
[2] = test system: Mus musculus; assay: Suppressive blood schizonticidal antimalarial activity evaluated in the trophozoite-induced Plasmodium berghei infection in mice (Mus musculus) at a dose 5 mg/kg given as no. of cures; format: functional
In short: (§1)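 Run at the Rane Laboratory with blood-induced P. berghei infections in mice, five animals per group. A cure is a mouse surviving to 60 days postinfection. Deaths before day 6 are recorded separately as toxic deaths. Activity is scored from the increase in mean survival time over untreated controls, and counts as active when treated MST is more than twice control MST.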

[3] = test system: Plasmodium cynomolgi; assay: Radical curative antimalarial activity against Plasmodium cynomolgi in Rhesus monkeys (Macaca mulatta) at 0.316 mg/kg/day over 7 days; cured 3 of 5; format: functional
[4] = test system: Mus musculus; assay: Suppressive blood schizonticidal antimalarial activity evaluated in the trophozoite-induced Plasmodium berghei infection in mice (Mus musculus) at a dose 20 mg/kg given as number of toxic deaths; format: ADME, organism-based; design: dose 20 mg/kg; conditions: in vivo
In short: (§2)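 Rane Laboratory mouse test with blood-induced P. berghei infection, five mice per group. Toxic deaths are deaths occurring before the 6th day postinfection.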

[5] = test system: Mus musculus; assay: Suppressive blood schizonticidal antimalarial activity evaluated in the trophozoite-induced Plasmodium berghei infection in mice (Mus musculus) at a dose 10 mg/kg given as no. of cures; format: functional; in short: as §1
[6] = test system: Mus musculus; assay: Suppressive blood schizonticidal antimalarial activity evaluated in the trophozoite-induced Plasmodium berghei infection in mice (Mus musculus) at a dose 40 mg/kg given as number of toxic deaths; format: ADME, organism-based; design: dose 40 mg/kg; conditions: in vivo; in short: as §2
[7] = test system: Mus musculus; assay: Suppressive blood schizonticidal antimalarial activity evaluated in the trophozoite-induced Plasmodium berghei infection in mice (Mus musculus) at a dose 2.5 mg/kg given as number of cures; format: functional; in short: as §1
[8] = test system: Plasmodium cynomolgi; assay: Cures in Plasmodium cynomolgi infected Rhesus monkeys (Macaca mulatta) on 0.1 mg/kg/day after 7 days; cured 1 of 3; format: functional
[9] = test system: Plasmodium cynomolgi; assay: Cures in Plasmodium cynomolgi infected Rhesus monkeys (Macaca mulatta) on 0.316 mg/kg/day after 7 days; cured 3 of 3; format: functional
[10] = test system: Mus musculus; assay: Suppressive blood schizonticidal antimalarial activity evaluated in the trophozoite-induced Plasmodium berghei infection in mice (Mus musculus) at a dose 80 mg/kg given as no. of cures; format: functional; in short: as §1
[11] = test system: Plasmodium cynomolgi; assay: Radical curative antimalarial activity against Plasmodium cynomolgi in Rhesus monkeys (Macaca mulatta) at 0.1 mg/kg/day over 7 days; cured 5 of 5; format: functional
[12] = test system: Mus musculus; assay: Suppressive blood schizonticidal antimalarial activity evaluated in the trophozoite-induced Plasmodium berghei infection in mice (Mus musculus) at a dose 160 mg/kg given as no. of toxic deaths; format: functional; in short: as §2
[13] = test system: Mus musculus; assay: Suppressive blood schizonticidal antimalarial activity evaluated in the trophozoite-induced Plasmodium berghei infection in mice (Mus musculus) at a dose 20 mg/kg given as no. of cures; format: functional; in short: as §1
[14] = test system: Mus musculus; assay: Suppressive blood schizonticidal antimalarial activity evaluated in the trophozoite-induced Plasmodium berghei infection in mice (Mus musculus) at a dose 320 mg/kg given as no. of toxic deaths; format: functional; in short: as §2
[15] = test system: Plasmodium cynomolgi; assay: Cures in Plasmodium cynomolgi infected Rhesus monkeys (Macaca mulatta) on 1 mg/kg/day after 7 days; cured 1 of 1; format: functional
[16] = test system: Plasmodium cynomolgi; assay: Cures in Plasmodium cynomolgi infected Rhesus monkeys (Macaca mulatta) on 3.16 mg/kg/day after 7 days; cured 0 of 1; format: functional
[17] = test system: Plasmodium berghei; assay: (§3) Suppressive blood schizonticidal antimalarial activity evaluated in the trophozoite-induced Plasmodium berghei infection in mice (Mus musculus) at a dose 640 mg/kg given as number of toxic deaths; format: toxicity, organism-based; design: dose 640 mg/kg; conditions: in vivo; in short: as §2
[18] = test system: Plasmodium berghei; assay: Blood schizonticidal activity in trophozoite-induced Plasmodium berghei infected mice (Mus musculus) at 40 mg/kg; numbers cured; format: functional; in short: as §1
[19] = test system: Plasmodium cynomolgi; assay: Cures in Plasmodium cynomolgi infected Rhesus monkeys (Macaca mulatta) on 3.16 mg/kg/day after 7 days; cured 2 of 2; format: functional
[20] = test system: Plasmodium cynomolgi; assay: Cures in Plasmodium cynomolgi infected Rhesus monkeys (Macaca mulatta) on 1 mg/kg/day after 7 days; cured 0 of 1; format: functional
[21] = test system: Mus musculus; assay: Suppressive blood schizonticidal antimalarial activity evaluated in the trophozoite-induced Plasmodium berghei infection in mice (Mus musculus) at a dose 160 mg/kg given as no. of cures; format: functional; in short: as §1
[22] = test system: Mus musculus; assay: Suppressive blood schizonticidal antimalarial activity evaluated in the trophozoite-induced Plasmodium berghei infection in mice (Mus musculus) at a dose 640 mg/kg given as no. of cures; format: functional; in short: as §1
[23] = test system: Plasmodium berghei; assay: Blood schizonticidal antimalarial activity in the trophozoite-induced Plasmodium berghei infection in mice (Mus musculus) at 20 mg/kg; format: functional; design: unit not given beside the values
In short: (§4)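 Run at the Rane Laboratory in mice infected with blood-induced P. berghei, five animals per group. Activity is the increase in mean survival time over untreated infected controls. A compound counts as active when treated-group MST is more than twice the control MST. Cures are mice surviving at 60 days postinfection.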

[24] = test system: Mus musculus; assay: Suppressive blood schizonticidal antimalarial activity evaluated in the trophozoite-induced Plasmodium berghei infection in mice (Mus musculus) at a dose 10 mg/kg; format: functional; in short: as §4
[25] = test system: Plasmodium cynomolgi; assay: Cures in Plasmodium cynomolgi infected Rhesus monkeys (Macaca mulatta) on 10.0 mg/kg/day after 7 days; cured 1 of 1; format: functional
[26] = test system: Mus musculus; assay: Suppressive blood schizonticidal antimalarial activity evaluated in the trophozoite-induced Plasmodium berghei infection in mice (Mus musculus) at a dose 320 mg/kg given as number of cures; format: functional; in short: as §1
[27] = test system: Mus musculus; assay: Suppressive blood schizonticidal antimalarial activity evaluated in the trophozoite-induced Plasmodium berghei infection in mice (Mus musculus) at a dose 80 mg/kg given as no. of toxic deaths; format: functional; in short: as §2
[28] = test system: Plasmodium cynomolgi; assay: Cures in Plasmodium cynomolgi infected Rhesus monkeys (Macaca mulatta) on 0.1 mg/kg/day after 7 days; cured 3 of 4; format: functional
In short: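 Radical curative test run by the SEATO Medical Research Laboratory, Bangkok, in rhesus monkeys with sporozoite-induced P. cynomolgi infection. Cures are recorded as the number cured out of the number treated.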

[29] = test system: Plasmodium cynomolgi; assay: Cures in Plasmodium cynomolgi infected Rhesus monkeys (Macaca mulatta) on 0.316 mg/kg/day after 7 days; cured 1 of 2; format: functional
[30] = test system: Plasmodium cynomolgi; assay: Cures in Plasmodium cynomolgi infected Rhesus monkeys (Macaca mulatta) on 0.1 mg/kg/day after 7 days (x7); cured 0 of 2; format: functional
[31] = test system: Mus musculus; assay: (§5) Suppressive blood schizonticidal antimalarial activity evaluated in the trophozoite-induced Plasmodium berghei infection in mice (Mus musculus) at a dose 40 mg/kg; format: functional; design: unit not given beside the values; in short: as §4
[32] = test system: Mus musculus; assay: as §3; format: ADME, organism-based; design: dose 640 mg/kg; conditions: in vivo; in short: as §2
[33] = test system: Mus musculus; assay: (§6) Suppressive blood schizonticidal antimalarial activity evaluated in the trophozoite-induced Plasmodium berghei infection in mice (Mus musculus) at a dose 80 mg/kg; format: functional; design: unit not given beside the values; in short: as §4
[34] = test system: Plasmodium cynomolgi; assay: Cures in Plasmodium cynomolgi infected Rhesus monkeys (Macaca mulatta) on 1 mg/kg/day after 7 days; cured 3 of 4; format: functional
[35] = test system: Plasmodium cynomolgi; assay: Cures in Plasmodium cynomolgi infected Rhesus monkeys (Macaca mulatta) on 0.316 mg/kg/day after 7 days; cured 0 of 2; format: functional
[36] = test system: Mus musculus; assay: (§7) Suppressive blood schizonticidal antimalarial activity evaluated in the trophozoite-induced Plasmodium berghei infection in mice (Mus musculus) at a dose 160 mg/kg; format: functional; in short: as §4
[37] = test system: Mus musculus; assay: Suppressive blood schizonticidal antimalarial activity evaluated in the trophozoite-induced Plasmodium berghei infection in mice (Mus musculus) at a dose 5 mg/kg; format: functional; design: unit not given beside the values; in short: as §4
[38] = test system: Plasmodium cynomolgi; assay: Radical curative antimalarial activity against Plasmodium cynomolgi infected Rhesus monkeys (Macaca mulatta) after 7 days at 0.1 mg/kg/day dose; cured 2 of 4; format: functional
[39] = test system: Plasmodium cynomolgi; assay: Cures in Plasmodium cynomolgi infected Rhesus monkeys (Macaca mulatta) on 0.316 mg/kg/day after 7 days; cured 2 of 3; format: functional
[40] = test system: Plasmodium cynomolgi; assay: Cures in Plasmodium cynomolgi infected Rhesus monkeys (Macaca mulatta) on 0.316 mg/kg/day after 7 days; cures 2 of 2; format: functional
[41] = test system: Mus musculus; assay: as §6; format: ADME, organism-based; design: dose 80 mg/kg; conditions: in vivo; in short: as §4
[42] = test system: Mus musculus; assay: as §7; format: ADME, organism-based; design: dose 160 mg/kg; conditions: in vivo; in short: as §4
[43] = test system: Plasmodium cynomolgi; assay: Cures in Plasmodium cynomolgi infected Rhesus monkeys (Macaca mulatta) on 1 mg/kg/day after 7 days; cured 3 of 3; format: functional
[44] = test system: Plasmodium cynomolgi; assay: Cures in Plasmodium cynomolgi infected Rhesus monkeys (Macaca mulatta) on 1 mg/kg/day after 7 days; cured 0 of 2; format: functional
[45] = test system: Mus musculus; assay: Suppressive blood schizonticidal antimalarial activity evaluated in the trophozoite-induced Plasmodium berghei infection in mice (Mus musculus) at a dose 320 mg/kg; format: functional; in short: as §4
[46] = test system: Plasmodium cynomolgi; assay: Cures in Plasmodium cynomolgi infected Rhesus monkeys (Macaca mulatta) on 10.0 mg/kg/day after 7 days; cured 2 of 2; format: functional
[47] = test system: Plasmodium cynomolgi; assay: Cures in Plasmodium cynomolgi infected Rhesus monkeys (Macaca mulatta) on 0.1 mg/kg/day after 7 days; cured 0 of 1; format: functional
[48] = test system: Mus musculus; assay: as §5; format: functional; in short: as §1
[49] = test system: Plasmodium cynomolgi; assay: Cures in Plasmodium cynomolgi infected Rhesus monkeys (Macaca mulatta) on 0.316 mg/kg/day after 7 days; cured 1 of 1; format: functional
[50] = test system: Mus musculus; assay: Suppressive blood schizonticidal antimalarial activity evaluated in the trophozoite-induced Plasmodium berghei infection in mice (Mus musculus) at a dose 2.5 mg/kg; format: functional; in short: as §4

SMILES	Cures [2]	Cures [5]	Cures [7]	Cures [10]	Toxic deaths [12]	Cures [13]	Toxic deaths [14]	Cures/no. of animals [15]	Toxic deaths [17]	Cures [18]	Delta MST [23]	Delta MST [24]	Cures/no. of animals [30]	Delta MST [31]	Delta MST [33]	further results
COc1cc(NC(C)CCCN)c2nccc(C)c2c1OCCCCCCOCc1ccccc1 (stereo not given)	2	4	1													Cures/no. of animals [1]: 2; Cures/no. of animals [3]: 3; Toxic deaths [4]: 2; Toxic deaths [6]: 5; Cures/no. of animals [8]: 1
CCCCCCOc1c(OC)cc(NC(C)CCCN)c2nccc(C)c12 (stereo not given) [WR-242511]	1	1	1	4	3	5	5	1	5	5						Cures/no. of animals [9]: 3; Cures/no. of animals [11]: 5; Cures/no. of animals [16]: 0
CCCCCCCCCCCOc1c(OC)cc(NC(C)CCCN)c2nccc(C)c12 (stereo not given)				2						1	1	3.7				Cures/no. of animals [19]: 2; Cures/no. of animals [20]: 0; Cures [21]: 5; Cures [22]: 5; Cures/no. of animals [25]: 1; Cures [26]: 5
CCCCCOc1c(OC)cc(NC(C)CCCN)c2nccc(C)c12 (stereo not given)	5	5	2		4	4	5		5	1						Toxic deaths [27]: 2; Cures/no. of animals [1]: 2; Cures/no. of animals [28]: 3
CCCCCOc1c(OC)cc(NC(C)CCCN)c2ncccc12 (stereo not given)					4		5	1			4.7	4.3	0	6.1	4.7	Cures/no. of animals [29]: 1; Toxic deaths [32]: 2
CCCCCCOc1c(OC)cc(NC(C)CCCN)c2ncc(C)cc12 (stereo not given)				1			3		4	2	8.2	0.2	0			Cures/no. of animals [34]: 3; Cures/no. of animals [35]: 0; Delta MST [36]: 7.6
CCCCCCOc1c(OC)cc(NC(C)CCCN)c2nc(C)cc(C)c12 (stereo not given)		1			5	2	5	1	5	5						Toxic deaths [27]: 5; Delta MST [37]: 7.3; Cures/no. of animals [38]: 2; Cures/no. of animals [39]: 2
CCCOc1c(OC)cc(NC(C)CCCN)c2ncccc12 (stereo not given)							5		5		4.5	3.7	0	8.3		Cures/no. of animals [40]: 2; Toxic deaths [41]: 1; Toxic deaths [42]: 5; Cures/no. of animals [43]: 3; Cures/no. of animals [25]: 1
COc1cc(NC(C)CCCN)c2nccc(C)c2c1 (stereo not given)											3.1			4.9	5.5	Cures/no. of animals [35]: 0; Delta MST [36]: 9; Cures/no. of animals [44]: 2; Cures [22]: 3; Delta MST [45]: 10; Cures/no. of animals [46]: 2
C=CCCOc1c(OC)cc(NC(C)CCCN)c2nccc(C)c12 (stereo not given)					5		5	1	5		8.8	7.5			0	Cures/no. of animals [47]: 0; Delta MST [37]: 8.1; Cures [48]: 1; Cures/no. of animals [49]: 1; Delta MST [50]: 7.5
